According to PubChem BioAssay AID623969 (Broad Institute, 2012):
Values joined by “and” are separate entries in the source; they are usually repeats but may differ in a detail not shown here. Equal entries are not always repeated.

system: S. cerevisiae growth in glycerol medium, OD600, 48 h; assay: S. cerevisiae growth inhibition in glycerol medium, dose response, OD600, powder samples, set 3 (AID 623969)
Outline: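 Assay system: S. cerevisiae yeast on glycerol. Buffer or medium: CSM medium supplemented with glycerol as carbon source. Detection: optical density at 600 nm. Times: 48 h exposure, 30 °C, no shaking. Benchmarks: amphotericin B 10 µM positive control. Doses: pinned compound dilution series. Read-out basis: Glycerol-dependent yeast growth.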

SMILES	AC50
CCOC(=O)N1C(=O)C2(CCCCC2)N(c2cccc(C)c2)C1=S	27.6 nM
CCOC(=O)N1C(=O)C2(CCCCC2)N(c2ccc(C)cc2)C1=S	15 nM and 13.6 nM
CCOC(=O)N1C(=O)C2(CCCCC2)N(c2ccc(Cl)cc2)C1=S	8.26 nM
CCOC(=O)N1C(=O)C2(CCCCC2)N(c2ccc(C#N)cc2)C1=S	4.81 nM
CC1/C=C/C=C\C=C\C=C\C=C\C=C\C=C\C(O[C@H]2OC(C)C(O)C(N)C2O)CC2OC(O)(CC(O)CC(O)C(O)CCC(O)CC(O)CC(=O)OC(C)C(C)C1O)CC(O)C2C(=O)O (stereo partly drawn)	234 nM
CCOC(=O)N1C(=O)C2(CCCCC2)N(c2ccc(F)cc2)C1=S	5.61 nM
CCOC(=O)N1C(=O)C2(CCCCC2)N(c2ccccc2)C1=S	20 nM
C/C=C/[C@@H]1[C@H]2C[C@@H](C)CC[C@@H]2C(C)=C[C@H]1C(=O)c1c(O)c(-c2ccc(O)cc2)c[nH]c1=O	33.5 nM
